The results in this text go back to ChEMBL document CHEMBL1154874, “6-Substituted 2-(N-trifluoroacetylamino)imidazopyridines induce cell cycle arrest and apoptosis in SK-LU-1 human cancer cell line” (Eur J Med Chem, 2010).

Experiment [1] has as its system SK-LU-1. The experiment in a line: Induction of apoptosis in human SK-LU-1 cells assessed as appearance of phosphatidylserine residues at 2 times IC50 concentration after 48 hrs by flow cytometry. The format is functional. The method in brief: (§1)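 SK-LU-1 cells treated 48 h with compounds at 2×IC50 or with DMSO as control. Labelled with FITC-annexin V and propidium iodide in binding buffer and analysed on a FACScan flow cytometer. Annexin V-only cells were scored as early apoptotic and annexin V/PI double-stained cells as late apoptotic. Values are means of three independent experiments.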

Experiment [2] has as its system MCF7. The experiment is described as follows: Cell cycle arrest in human MCF7 cells assessed as accumulation at G2/M phase at 2 times IC50 concentration after 24 hrs using propidium iodide staining by flow cytometry relative to control. It is filed as functional. An outline of the steps:
(§2)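 Log-phase cells seeded in RPMI-1640 + 10% FBS at 1×10⁶ per 10 cm dish, attached 24 h at 37 °C, then exposed to compound (DMSO solvent control) for 24 h. Harvested with PBS-EDTA, washed, fixed in ice-cold 70% ethanol at −20 °C for 24–48 h, stained with propidium iodide and analysed by FACScan flow cytometry. Three independent experiments, mean ± SD; P < 0.05 versus DMSO.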
On the technique in general: A flow cytometer gives signals particle by particle.

Experiment [3] relates to SK-LU-1. The experiment is described as follows: Cytotoxicity against human SK-LU-1 cells assessed as cell growth inhibition at 50 uM after 48 hrs by SRB assay. The format is functional. To be noted: SK-LU-1, 48 h, read-out: GI. An outline of the steps: (§3)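 Cells in RPMI-1640/10% FBS/2 mM L-glutamine at 37 °C, 5% CO₂, seeded at 5000 cells/well and treated 24 h later for 48 h. Growth read by SRB (TCA fixation, 0.4% SRB, Tris solubilization, OD 515 nm).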
For orientation: Sulforhodamine B stains cellular protein and so reports cell mass.

Experiment [4] has as its system SK-LU-1. The experiment is described as follows: Cell cycle arrest in human SK-LU-1 cells assessed as accumulation at S phase at 2 times IC50 concentration after 24 hrs using propidium iodide staining by flow cytometry relative to control. It is filed as functional. An outline of the steps: as §2
Experiment [5] relates to MCF7. The experiment is described as follows: Cell cycle arrest in human MCF7 cells assessed as accumulation at S phase at 2 times IC50 concentration after 24 hrs using propidium iodide staining by flow cytometry relative to control. The format is functional. The method in brief: as §2
Experiment [6] relates to PC-3. The experiment is described as follows: Cytotoxicity against human PC3 cells assessed as cell growth inhibition at 50 uM after 48 hrs by SRB assay. It is filed as functional. The conditions noted are these: PC-3, 48 h, read-out: GI. An outline of the steps:
as §3

Experiment [7] has as its system U-251. The experiment is described as follows: Cytotoxicity against human U251 cells assessed as cell growth inhibition at 50 uM after 48 hrs by SRB assay. It is filed as functional. The conditions noted are these: U-251, 48 h, read-out: GI. The method in brief: as §3
Experiment [8] deals with K562. The experiment is described as follows: Cytotoxicity against human K562 cells after 48 hrs by SRB assay. The format is functional, cell-based. To be noted: K562, 48 h. An outline of the steps:
(§4)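 Compounds dissolved in DMSO. Cells grown in RPMI-1640 with 10% FBS and 2 mM L-glutamine at 37 °C under 5% CO₂. Seeded from 70% confluent flasks at 5000 cells/well, treated 24 h after seeding for 48 h. Fixed in situ with cold 50% TCA for 1 h at 4 °C, stained with 0.4% SRB, dye solubilized in 10 mM unbuffered Tris base, OD read at 515 nm.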

Experiment [9] has as its system PC-3. The experiment is described as follows: Cytotoxicity against human PC3 cells after 48 hrs by SRB assay. It is filed as functional, cell-based. The conditions noted are these: PC-3, 48 h. The method in brief: as §4
Experiment [10] deals with MCF7. The experiment is described as follows: Cytotoxicity against human MCF7 cells after 48 hrs by SRB assay. The format is functional, cell-based. To be noted: MCF7, 48 h. The method in brief:
as §4

Experiment [11] relates to SK-LU-1. The experiment is described as follows: Induction of apoptosis in human SK-LU-1 cells assessed as late apoptotic cells at 2 times IC50 concentration after 48 hrs using annexin V-propidium iodide staining by flow cytometry. The format is functional, cell-based. An outline of the steps:
as §1

The subject of experiment [12] is SK-LU-1. The experiment is described as follows: Cell cycle arrest in human SK-LU-1 cells assessed as accumulation at G0/G1 phase at 2 times IC50 concentration after 24 hrs using propidium iodide staining by flow cytometry relative to control. It is filed as functional. The method in brief: as §2
In experiment [13] the test system is SK-LU-1. The experiment is described as follows: Induction of apoptosis in human SK-LU-1 cells assessed as early apoptotic cells at 2 times IC50 concentration after 48 hrs using annexin V-propidium iodide staining by flow cytometry. The format is functional, cell-based. An outline of the steps:
as §1

The test system of experiment [14] is HCT-15. The experiment is described as follows: Cytotoxicity against human HCT15 cells assessed as cell growth inhibition at 50 uM after 48 hrs by SRB assay. The format is functional. To be noted: for inhibition of growth at 50 µM: HCT-15, 48 h, read-out: GI. An outline of the steps: as §3
For experiment [15], the system named is K562. The experiment is described as follows: Cytotoxicity against human K562 cells assessed as cell growth inhibition at 50 uM after 48 hrs by SRB assay. It is filed as functional. To be noted: K562, 48 h, read-out: GI. An outline of the steps: as §3
For experiment [16], the system named is HCT-15. The experiment in a line: Cytotoxicity against human HCT15 cells after 48 hrs by SRB assay. It is filed as functional, cell-based. To be noted: HCT-15, 48 h. An outline of the steps:
as §4

The test system of experiment [17] is U-251. The experiment in a line: Cytotoxicity against human U251 cells after 48 hrs by SRB assay. The format is functional, cell-based. To be noted: U-251, 48 h. The method in brief:
as §4

The subject of experiment [18] is SK-LU-1. The experiment in a line: Cytotoxicity against human SK-LU-1 cells after 48 hrs by SRB assay. The conditions noted are these: SK-LU-1, 48 h. The format is functional, cell-based. The method in brief: as §4
Experiment [19] relates to MCF7. The experiment is described as follows: Cytotoxicity against human MCF7 cells assessed as cell growth inhibition at 50 uM after 48 hrs by SRB assay. It is filed as functional. To be noted: MCF7, 48 h, read-out: GI. The method in brief:
as §3

Experiment [20] deals with MCF7. The experiment in a line: Cell cycle arrest in human MCF7 cells assessed as accumulation at G0/G1 phase at 2 times IC50 concentration after 24 hrs using propidium iodide staining by flow cytometry relative to control. The format is functional. The method in brief:
as §2

The source made the active and inactive calls. The rule behind the calls is not given here.

As to `Cc1ccc(F)c(C(=O)c2ccc3nc(NC(=O)C(F)(F)F)cn3c2)c1`, the Activity in experiment [1] was found to be 20%; in experiment [2], 13.4%; in [4], 21.2%; in experiment [5] it was 7.1%; in [12], 10.4%; in experiment [20], 74%. For the same molecule, the inhibition of growth at 50 µM in experiment [3] stood at 71.7%; in experiment [6], 59.2%; in experiment [7], 61.5%; in experiment [14], 91.2%; in experiment [15], 92.6%; in experiment [19], 66.3%. The IC50 – broadly, the point on the concentration scale where inhibition reaches its midpoint – was determined as 10.9 µM in experiment [8]; 36.3 µM in experiment [9]; 10.7 µM in [10]; 10.5 µM in [16]; 51.9 µM in experiment [17]; 11.2 µM in experiment [18]. Further, the outcome in experiment [11] and in experiment [13] was Active.
Regarding `Cn1ccnc1C(=O)c1ccc2nc(NC(=O)C(F)(F)F)cn2c1`, the inhibition of growth at 50 µM turned out to be 29.2% in experiment [3]; 6.1% in [6]; 11.9% in [7]; 45.3% in experiment [15]; 30.8% in experiment [19]. In [14], the “growth inhibition (GI)” value is “inactive”.
Take `O=C(Nc1cn2cc(I)ccc2n1)C(F)(F)F`: the inhibition of growth at 50 µM in [3] came to 25.6%; in [6] it was 50.9%; in experiment [7], 20.8%; in [14], 56.3%; in experiment [15], 33.1%; in experiment [19], 36.7%.
On to `O=C(c1ccc(C(F)(F)F)c(F)c1)c1ccc2nc(NC(=O)C(F)(F)F)cn2c1`, for which the inhibition of growth at 50 µM worked out at 48.3% in [3]; 32.6% in [6]; 38.4% in experiment [7]; 59.2% in [14]; 50.1% in experiment [15]; 56.5% in experiment [19]. The IC50 worked out at 83.2 µM in [8]; 50.8 µM in [10]; 57.1 µM in experiment [16]; 84.2 µM in experiment [17]; 57.1 µM in [18].
Take `O=C(c1ccc2nc(NC(=O)C(F)(F)F)cn2c1)c1ncc[nH]1`: the inhibition of growth at 50 µM in [3] worked out at 97.5%; in experiment [6], 58.1%; in experiment [7], 80.2%; in experiment [14] it was 47.8%; in experiment [15] it was 88.3%; in experiment [19], 60.7%. Moreover, the half-maximal inhibitory concentration (IC50) in experiment [8] is 51.5 µM; in experiment [9], 52.3 µM; in experiment [10], 42.4 µM; in [16] it was 56.8 µM; in experiment [17] it was 37.7 µM; in [18], 25.1 µM.
